# Assay results of several laboratories.
# Compare with care: the assays were run in different laboratories.
# Read-out: cell growth or viability
Structure (SMILES),cell line,test,conditions,IC50
O=C(c1cc(Cl)c(Cl)[nH]1)c1c(O)ccc(C(c2csc(-c3ccccc3O)n2)c2ccc(O)c(C(=O)c3cc(Cl)c(Cl)[nH]3)c2O)c1O,MDCK,MTT,72 h,67 µg/mL
CCOc1cccc(-c2cnc3c(n2)CCCC3)c1,MCF-10A,,48 h,30.9 µM
CC(C)C(=O)SCCCCCCC(=O)Nc1nc(-c2ccccc2)cs1,CAL-27,,72 h,1.15 µM
COc1cc(Nc2nccc(-c3cnn4nc(OC)ccc34)n2)cc(C(F)(F)F)c1,OVK18,ATP luminescence,,0.41 µM
CC(C)c1ccccc1S(=O)(=O)c1cc(N)c2ncccc2c1[N+](=O)[O-],CAL-27,,72 h,> 20 µM
COc1cc(C2Oc3cc([C@H]4Oc5cc(O)cc(O)c5C(=O)[C@@H]4O)ccc3OC2CO)ccc1O (some centres unmarked),SNU-423,CCK-8,72 h,18.8 µM
CCOc1ccc(-c2cnc3c(n2)CCCC3)cc1,MCF-10A,,48 h,> 50 µM
COc1cc2nc(N3CCN(C(=O)c4ccco4)[C@H]4CCCC[C@H]43)nc(N)c2cc1OC (racemic),CAL-27,,72 h,13.3 µM
O=C(Nc1nnnn1C1CCCCC1)c1ccc2ccccc2c1,MCF-10A,,48 h,81 µM
CC(C)C[C@H](NC(=O)[C@H](Cc1ccccc1)NC(=O)c1cnccn1)B(O)O,SCLC-21H,ATP luminescence,,0.011 µM
CCCCOc1ccc(-c2cnc3c(n2)CCCC3)cc1,MCF-10A,,48 h,25 to 50 µM
N#Cc1ccc(COC[C@H]2O[C@@H](n3c(NCc4ccc(Cl)c(Cl)c4)nc4c(N)ncnc43)[C@H](O)[C@@H]2O)cc1,CAL-27,,72 h,> 20 µM
C[C@H]1[C@@H](O)O[C@@H]2O[C@@]3(C)CC[C@H]4[C@H](C)CC[C@@H]1[C@@]24OO3,MCF-10A,CCK-8,48 h,44.4 µM
C=CC1=C(C(=O)O)N2C(=O)[C@@H](NC(=O)/C(=N\OCC(=O)O)c3csc(N)n3)[C@H]2SC1,VCaP,CCK-8,72 h,> 30 µM
CNC(=O)c1ccc(N2C(=S)N(c3cnc(C#N)c(C(F)(F)F)c3)C(=O)C23CCC3)cc1F,VCaP,ATP luminescence,6 days,0.39 µM
COc1cc(OC)c(/C=C/S(=O)(=O)Nc2ccc(OC)c(N)c2)c(OC)c1,N417,trypan blue,96 h,0.004 µM
NCCc1ccc(O)c(O)c1,CAL-27,,72 h,> 20 µM
O=C1CCCCC1C1C2C=CC=CC1/C(=C/c1ccccc1)C2 (centres unmarked),K562,flow cytometry,,0.059 µM
c1ccc(-c2cccc(-c3cnc4c(n3)CCCC4)c2)cc1,MCF-10A,,48 h,> 50 µM
CN(C)CC[C@@H](c1ccc(Cl)cc1)c1ccccn1,CAL-27,,72 h,> 20 µM
O=C(c1cc(Cl)c(Cl)[nH]1)c1c(O)ccc(Cc2ccc(O)c(C(=O)c3cc(Cl)c(Cl)[nH]3)c2O)c1O,MDCK,MTT,72 h,25 µg/mL
O=C(C=C[c-]1cccc1)c1sccc1Br.[Fe+2].c1cc[cH-]c1,4T1,MTT,72 h,32.9 µM
COc1ccc2c(c1OC)C(=O)O[C@@H]2[C@H]1c2c(cc3c(c2OC)OCO3)CCN1C,CAL-27,,72 h,17 µM
CCN1CCN(Cc2ccc(Nc3ncc(F)c(-c4cc(F)c5nc(C)n(C(C)C)c5c4)n3)nc2)CC1,4T1,CCK-8,,> 2 µM
CCCCCc1ccc(-c2cnc3c(n2)CCCC3)cc1,MCF-10A,,48 h,> 50 µM
S=C(NN=Cc1ccc(Cl)s1)Nc1ccccc1,CRFK,,,10.1 µM
CC1(C)S[C@@H]2[C@H](NC(=O)[C@H](N)c3ccc(O)cc3)C(=O)N2[C@H]1C(=O)O,VCaP,CCK-8,72 h,> 30 µM
COc1cccc2c1C(=O)c1c(O)c3c(c(O)c1C2=O)C[C@@](O)(C(=O)CO)C[C@@H]3O[C@H]1C[C@H](N)[C@H](O)[C@H](C)O1,MCF-10A,,48 h,1.2 µM
O=C(NC(=S)NCc1ccc(CNC(=S)NC(=O)c2ccc3ccccc3c2)cc1)c1ccc2ccccc2c1,MCF-10A,,48 h,91.4 µM
Cc1cc(NC(=O)c2cccc3cc(-c4cccc5[nH]nc(N)c45)ccc23)ccc1F,GL261,CCK-8,72 h,> 20 µM
O=C1Nc2ccc(Cl)cc2[C@@](C#CC2CC2)(C(F)(F)F)O1,CAL-27,,72 h,> 20 µM
CC(C)c1cccc(C(C)C)c1N1CCN(c2c(C(C)C)cccc2C(C)C)C1=[Se],HCT-15,MTT,72 h,15.8 µM
